Test results as given in publication PMC3149845 (The Journal of neuroscience : the official journal of the …, 2011).
Entries after “also recorded” stand apart in the source; their conditions may differ. Peptide text beside a SMILES is read from it.

Tests used:
[1] = target: T1, h(1–572)smTas1R2 + hTas1R3 (Homo sapiens, UniProt Q8TE23, A658V/A782V/G696S/I595M/I692T/L639V/L764F/L798F/M682V/M697L/P624L/P678S/P710T/Q592E/S703N/S784D/T716M/V687A/V718I/V741A); experiment: Ca2+ mobilization, chimera receptor; type: cell-based, human/squirrel monkey; details: aspartame 10mM, neotame 1mM, sucralose 2 mM; compared with hTas1R2/hTas1R3
T1 sequence (Q8TE23 20-839 Q592E/I595M/P624L/L639V/A658V/P678S/M682V/V687A/I692T/G696S/M697L/S703N/P710T/T716M/V718I/V741A/L764F/A782V/S784D/L798F): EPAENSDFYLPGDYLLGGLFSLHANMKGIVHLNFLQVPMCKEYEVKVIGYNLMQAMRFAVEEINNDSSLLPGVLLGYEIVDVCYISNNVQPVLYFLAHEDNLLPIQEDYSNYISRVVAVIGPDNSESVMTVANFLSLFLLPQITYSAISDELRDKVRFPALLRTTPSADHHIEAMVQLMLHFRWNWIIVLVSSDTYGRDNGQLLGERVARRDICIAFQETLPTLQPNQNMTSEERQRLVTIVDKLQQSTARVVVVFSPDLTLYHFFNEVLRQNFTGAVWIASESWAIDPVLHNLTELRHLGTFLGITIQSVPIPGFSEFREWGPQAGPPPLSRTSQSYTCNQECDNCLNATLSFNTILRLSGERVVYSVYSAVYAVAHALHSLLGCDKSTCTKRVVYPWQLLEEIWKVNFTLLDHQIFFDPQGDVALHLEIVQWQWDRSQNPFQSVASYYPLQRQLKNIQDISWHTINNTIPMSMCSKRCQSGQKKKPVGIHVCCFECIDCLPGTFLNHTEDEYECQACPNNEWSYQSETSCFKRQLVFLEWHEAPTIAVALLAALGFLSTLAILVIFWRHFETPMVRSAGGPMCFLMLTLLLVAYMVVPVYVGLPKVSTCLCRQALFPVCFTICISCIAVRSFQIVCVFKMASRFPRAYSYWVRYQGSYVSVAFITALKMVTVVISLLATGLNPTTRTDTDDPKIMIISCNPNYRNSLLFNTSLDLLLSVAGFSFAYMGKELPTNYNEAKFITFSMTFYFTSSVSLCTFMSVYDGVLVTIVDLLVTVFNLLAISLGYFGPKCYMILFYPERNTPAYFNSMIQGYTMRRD
T1 sequence (Q7RTX0 21-852 partner): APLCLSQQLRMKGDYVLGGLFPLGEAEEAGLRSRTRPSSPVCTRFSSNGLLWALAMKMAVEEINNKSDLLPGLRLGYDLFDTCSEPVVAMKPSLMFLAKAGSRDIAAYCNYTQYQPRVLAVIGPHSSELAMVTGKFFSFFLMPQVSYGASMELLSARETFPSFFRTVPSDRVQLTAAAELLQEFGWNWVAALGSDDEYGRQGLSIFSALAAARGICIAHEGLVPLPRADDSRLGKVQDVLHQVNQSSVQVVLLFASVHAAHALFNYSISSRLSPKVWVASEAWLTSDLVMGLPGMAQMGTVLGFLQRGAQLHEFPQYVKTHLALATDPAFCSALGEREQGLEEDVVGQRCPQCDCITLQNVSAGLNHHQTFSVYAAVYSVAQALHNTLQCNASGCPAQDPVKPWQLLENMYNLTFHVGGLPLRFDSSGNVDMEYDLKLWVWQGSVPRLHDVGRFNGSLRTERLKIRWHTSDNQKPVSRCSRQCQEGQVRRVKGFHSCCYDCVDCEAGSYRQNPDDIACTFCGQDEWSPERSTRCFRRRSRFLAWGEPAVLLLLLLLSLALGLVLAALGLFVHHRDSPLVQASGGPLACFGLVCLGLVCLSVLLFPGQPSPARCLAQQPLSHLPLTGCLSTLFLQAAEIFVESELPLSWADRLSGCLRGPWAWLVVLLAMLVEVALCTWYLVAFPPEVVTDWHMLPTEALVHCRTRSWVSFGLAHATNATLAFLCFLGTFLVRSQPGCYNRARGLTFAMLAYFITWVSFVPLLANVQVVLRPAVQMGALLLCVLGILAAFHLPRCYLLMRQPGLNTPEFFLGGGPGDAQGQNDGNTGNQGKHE
In short: (§1)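 HEK293E cells grown at 37°C in Opti-MEM with 5% FBS and seeded at 50,000/well. Cells co-lipofected with Tas1R plasmids and Gα16-gust44 (0.06 μg each per well); medium changed at 20 h, assayed 24 h later. Cells loaded 1 h with Fluo-4 AM in HEPES-buffered HBSS. Tastant added at 30 s; fluorescence (ex 488/em 525 nm) read every 2 s for 150 s more. ΔF/F normalised to human receptor maximal sucralose response; mean ± SEM, three independent experiments.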

hTas1R2:S40T+hTas1R3 = target: T2, hTas1R2:S40T+hTas1R3 (Homo sapiens, UniProt Q8TE23, S40T); experiment: Ca2+ mobilization, mutated human receptor; type: cell-based; details: aspartame 10mM, neotame 1mM, sucralose 2 mM; compared with hTas1R2/hTas1R3
T2 sequence (Q8TE23 20-839 S40T): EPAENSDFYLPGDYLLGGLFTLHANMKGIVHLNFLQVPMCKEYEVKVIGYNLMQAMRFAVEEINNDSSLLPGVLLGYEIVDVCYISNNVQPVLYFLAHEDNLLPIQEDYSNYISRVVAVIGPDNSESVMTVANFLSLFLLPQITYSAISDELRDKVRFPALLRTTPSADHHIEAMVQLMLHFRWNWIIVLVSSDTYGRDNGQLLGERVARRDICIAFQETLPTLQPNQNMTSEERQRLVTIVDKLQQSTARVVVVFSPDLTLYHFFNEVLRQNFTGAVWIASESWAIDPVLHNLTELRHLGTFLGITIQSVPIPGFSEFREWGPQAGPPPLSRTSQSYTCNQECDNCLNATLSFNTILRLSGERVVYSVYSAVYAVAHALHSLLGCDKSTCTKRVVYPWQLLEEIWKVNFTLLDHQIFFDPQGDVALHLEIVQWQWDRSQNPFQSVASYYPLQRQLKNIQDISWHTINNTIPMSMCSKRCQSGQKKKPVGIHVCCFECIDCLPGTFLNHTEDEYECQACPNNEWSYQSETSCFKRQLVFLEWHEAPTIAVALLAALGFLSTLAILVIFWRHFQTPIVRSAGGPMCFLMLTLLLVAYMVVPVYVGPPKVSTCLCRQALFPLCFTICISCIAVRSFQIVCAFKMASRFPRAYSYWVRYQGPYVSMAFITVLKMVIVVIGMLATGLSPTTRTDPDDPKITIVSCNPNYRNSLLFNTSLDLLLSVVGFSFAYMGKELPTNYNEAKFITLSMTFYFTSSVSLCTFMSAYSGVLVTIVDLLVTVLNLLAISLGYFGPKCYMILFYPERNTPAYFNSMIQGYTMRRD
T2 sequence (Q7RTX0 21-852 partner): T1 sequence (Q7RTX0 21-852 partner)
In short: as §1

Compound | calcium response to sweetener [1] | calcium response to sweetener (hTas1R2:S40T+hTas1R3)
COC(=O)[C@H](Cc1ccccc1)NC(=O)[C@@H](N)CC(=O)O [aspartame, L-α-aspartly-L-phenylalanine methyl ester] (H-Asp-Phe-OMe) | significantly reduced responses; also recorded: significant reduction of the response | abolished
COC(=O)[C@H](Cc1ccccc1)NC(=O)[C@H](CC(=O)O)NCCC(C)(C)C [neotame] | significantly reduced responses; also recorded: significant reduction of the response | did not affect significantly
OC[C@H]1O[C@H](O[C@]2(CCl)O[C@H](CCl)[C@@H](O)[C@@H]2O)[C@H](O)[C@@H](O)[C@H]1Cl [sucralose] | significant reduction of the response | significantly reduced
